High-throughput results from PubChem BioAssay.
KCNK3 block = human KCNK3 channel inhibitors, primary screen, CHO cells, FluxOR thallium flux, B-score. FluxOR fluorescence; hits give low values. B-score at 10 µM. hit rate 0.84% among 340,000. AID 602410, 2012;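 active means B-score under library mean minus 4 SD, starting fluorescence ratio at most library mean plus 5 SD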;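 further: more negative B-score means stronger inhibition of thallium flux through KCNK3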
KCNK9 block = KCNK9 potassium channel inhibitors, primary screen, HEK293 cells, thallium flux. AID 488922, 2010. B-score at 10 µM. hit rate 1.2% among 310,000. FluxOR thallium flux fluorescence; hits give low values. Potassium channel subfamily K member 9 (Homo sapiens), Q9NPC2;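 active means ratio B-score over 3 SD below the library mean, with starting fluorescence within 5 SD of its mean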;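 further: negative B-score means less thallium flux so channel inhibition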
KCNQ1 pot = potentiators or activators of KCNQ1 channel, primary screen, cell-based, thallium flux, high-throughput | CHO-K1 KCNQ1, thallium flux FluxOR fluorescence; hits give high values | hit rate 0.35% among 310,000 | B-score at 10 µM | AID 2648, 2010;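 active means fluorescence ratio B-score, a plate-corrected score, at least three library SD, with initial intensity B-score within 5 SD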
Target sequence (P51787 whole entry, looked up): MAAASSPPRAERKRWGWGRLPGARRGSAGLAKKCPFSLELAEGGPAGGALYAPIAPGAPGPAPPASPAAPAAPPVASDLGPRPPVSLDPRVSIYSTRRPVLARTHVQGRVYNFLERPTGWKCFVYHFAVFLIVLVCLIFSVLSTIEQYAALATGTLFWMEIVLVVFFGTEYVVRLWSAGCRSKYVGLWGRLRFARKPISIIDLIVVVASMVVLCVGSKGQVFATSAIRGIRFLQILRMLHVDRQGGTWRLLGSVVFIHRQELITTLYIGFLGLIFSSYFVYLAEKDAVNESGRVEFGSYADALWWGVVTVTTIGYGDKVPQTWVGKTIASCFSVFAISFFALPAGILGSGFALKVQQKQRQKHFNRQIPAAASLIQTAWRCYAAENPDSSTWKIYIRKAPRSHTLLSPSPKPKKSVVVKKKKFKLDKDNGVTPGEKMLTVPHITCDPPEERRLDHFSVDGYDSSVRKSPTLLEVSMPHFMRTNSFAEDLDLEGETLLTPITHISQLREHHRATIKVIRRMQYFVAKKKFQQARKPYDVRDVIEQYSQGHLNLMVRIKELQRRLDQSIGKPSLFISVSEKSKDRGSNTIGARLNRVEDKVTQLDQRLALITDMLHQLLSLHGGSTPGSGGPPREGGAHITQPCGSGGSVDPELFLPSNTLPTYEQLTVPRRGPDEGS
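assay system = KCNQ1-transfected CHO-K1 cells | medium = assay buffer with matched DMSO | probe or stimulus = depolarizing K+/Tl+ stimulus, K2SO4 and Tl2SO4 each 12.5 mM in 5x stock | dosing = single dose | incubation = dye 90 min, compound 20 min, room temperature | detection = kinetic FluxOR fluorescence, 10 s baseline plus 110 s post-stimulus | evaluation = ratio B score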
hERG rescue = hERG rescue from dofetilide block, primary screen, cell-based, CHO-hERG, FluxOR thallium flux, dofetilide IC70; dofetilide IC70 present; activation (rescue from dofetilide block), less the hit threshold, % at 10 µM; hit rate 0.51% among 310,000; Voltage-gated inwardly rectifying potassium channel KCNH2 (Homo sapiens), Q12809; AID 1511, 2009;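 active means activation above the mean of controls blocked by dofetilide plus 5 SD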;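 further: thallium influx through hERG after potassium depolarization seen as dye fluorescence rise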
Kir21 inh = inhibitors of mouse Kir2.1 inward-rectifier potassium channel; hit rate 0.85% among 310,000; AID 1672, 2009; Inward rectifier potassium channel 2 (Mus musculus), P35561; HEK293-Kir2.1, FluxOR thallium flux fluorescence; hits give low values; B-score at 10 µM;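 active means fluorescence ratio B-score at or below minus 3 SD of library scores, with starting-brightness B-score within 2 SD, cut at about -4.2 in these data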;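 further: channel flux triggered by added potassium and thallium sulfate stimulus; B-score of peak minus minimum fluorescence over baseline after thallium stimulus; more negative B-score means stronger Kir2.1 block with less thallium influx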
KCNQ1 block = inhibitors of human KCNQ1 channel, primary screen, cell-based, thallium flux, high-throughput; AID 2642, 2010; Potassium voltage-gated channel subfamily KQT member 1 (Homo sapiens), P51787; hit rate 1.3% among 310,000; B-score at 10 µM; CHO-K1 KCNQ1, FluxOR thallium flux fluorescence; hits give high values;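 active means compounds whose thallium flux B-score, printed positive for inhibition, exceeds three library SD while starting fluorescence stays within three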;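 further: channel opened by potassium depolarization with thallium stimulus after 20 min compound exposure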
Hits are given with their value. Only some compounds are listed: those with a hit (about 3.7% of all), similar ones and a draw of the others.

How did COc1ccc(-c2cnc3n2CCCCC3)cc1 do in these assays?
KCNK3 block: inactive; KCNK9 block: inactive; KCNQ1 pot: inactive; hERG rescue: inactive; Kir21 inh: inactive; KCNQ1 block: inactive

Results for COC(=O)c1ccccc1NC(=O)C1CCN(S(=O)(=O)c2cc(C)ccc2OC)CC1 ?
KCNK3 block: inactive; KCNK9 block: inactive; KCNQ1 pot: inactive; hERG rescue: inactive; Kir21 inh: inactive; KCNQ1 block: inactive

How did O=C(Nc1cc(Oc2ccc(Cl)cc2)cc([N+](=O)[O-])c1)c1ccco1 do in these assays?
KCNK3 block: inactive; KCNK9 block: -7; KCNQ1 pot: inactive; hERG rescue: inactive; Kir21 inh: inactive; KCNQ1 block: inactive

Results for O=C(NC1CCCCC1)C(c1ccccc1)N1CCCC1 (centres undefined) ?
KCNK3 block: inactive; KCNK9 block: inactive; KCNQ1 pot: inactive; hERG rescue: inactive; Kir21 inh: inactive; KCNQ1 block: inactive

How did CCN(C(=O)CCc1nc(-c2ccc(OC)cc2)no1)c1cc(OC)ccc1OC do in these assays?
KCNK3 block: inactive; KCNK9 block: -7.6; KCNQ1 pot: inactive; hERG rescue: inactive; Kir21 inh: inactive; KCNQ1 block: inactive

Results for CCn1c(=O)c([N+](=O)[O-])c(Cl)c2ccccc21 ?
KCNK3 block: inactive; KCNK9 block: inactive; KCNQ1 pot: inactive; hERG rescue: inactive; Kir21 inh: inactive; KCNQ1 block: 7

How did CC(=O)N/C(=C/c1ccc2c(c1)OCO2)C(=O)O do in these assays?
KCNK3 block: inactive; KCNK9 block: inactive; KCNQ1 pot: 9; hERG rescue: inactive; Kir21 inh: inactive; KCNQ1 block: inactive

What do the screens show for `COc1ccc(Cl)cc1NC(=O)CN(C)C(=O)Cc1ccc2c(c1)CCC2`?
KCNK3 block: inactive; KCNK9 block: inactive; KCNQ1 pot: inactive; hERG rescue: inactive; Kir21 inh: -4.8; KCNQ1 block: inactive

How did CCCN(CC(=O)Nc1cc(Cl)ccc1Cl)C(=O)/C=C/c1cc(OC)ccc1OC do in these assays?
KCNK3 block: -8.7

How did COc1cc(OC)c(C2CC(=O)N3CN(c4ccccc4)CSC3=C2C#N)cc1OC (centres undefined) do in these assays?
KCNK3 block: inactive; KCNK9 block: inactive; KCNQ1 pot: inactive; hERG rescue: inactive; Kir21 inh: inactive; KCNQ1 block: inactive

What do the screens show for `Cc1ccc(S(=O)(=O)NCC(c2ccc3c(c2)OCO3)N2CCN(c3ccccc3)CC2)cc1` (centres undefined)?
KCNK3 block: inactive; KCNK9 block: inactive; KCNQ1 pot: inactive; hERG rescue: inactive; Kir21 inh: inactive; KCNQ1 block: inactive

How did CC(=O)Nc1ccccc1OCC(O)CS(=O)(=O)c1ccc(C(F)(F)F)cn1 (centres undefined) do in these assays?
KCNK3 block: inactive; KCNK9 block: inactive; KCNQ1 pot: inactive; hERG rescue: inactive; Kir21 inh: inactive; KCNQ1 block: inactive

What do the screens show for `COc1ccc(-c2nn(-c3ccccc3)cc2/C=C/C(=O)N2CCN(c3ccccn3)CC2)cc1`?
KCNK3 block: inactive; KCNK9 block: inactive; KCNQ1 pot: inactive; hERG rescue: inactive; Kir21 inh: inactive; KCNQ1 block: 6

What do the screens show for `CCOC(=O)c1c(NC(=O)CCCC(=O)O)sc2c1CCC2`?
KCNK3 block: inactive; KCNK9 block: inactive; KCNQ1 pot: inactive; hERG rescue: inactive; Kir21 inh: inactive; KCNQ1 block: inactive

What do the screens show for `C=CCc1ccc(OCC(O)CN2CCN(Cc3ccc(Cl)cc3)CC2)c(OC)c1` (centres undefined)?
KCNK3 block: inactive; KCNK9 block: inactive; KCNQ1 pot: inactive; hERG rescue: inactive; Kir21 inh: -8.3; KCNQ1 block: inactive

Results for Fc1ccc(-c2nc3c(Cl)cc(C(F)(F)F)cn3c2Cl)cc1 ?
KCNK3 block: inactive; KCNK9 block: inactive; KCNQ1 pot: inactive; hERG rescue: inactive; Kir21 inh: inactive; KCNQ1 block: inactive

How did O=c1c(-c2ccccc2)[n+]([O-])c2ccccc2n1O do in these assays?
KCNK3 block: inactive; KCNK9 block: inactive; KCNQ1 pot: inactive; hERG rescue: 13.3; Kir21 inh: inactive; KCNQ1 block: inactive

Results for CSc1ccccc1NC(=O)CSCc1ccccc1Br ?
KCNK3 block: inactive; KCNK9 block: inactive; KCNQ1 pot: inactive; hERG rescue: inactive; Kir21 inh: -5.3; KCNQ1 block: inactive

What do the screens show for `COc1cc(OC)cc(C(C)=O)c1`?
KCNK3 block: inactive; KCNK9 block: inactive; KCNQ1 pot: inactive; hERG rescue: 5.7; Kir21 inh: inactive; KCNQ1 block: inactive

What do the screens show for `Cc1cc(C(=O)Cn2nnc(-c3ccc(Cl)cc3)n2)c(C)n1CC1CCCO1` (centres undefined)?
KCNK3 block: inactive; KCNK9 block: inactive; KCNQ1 pot: inactive; hERG rescue: inactive; Kir21 inh: inactive; KCNQ1 block: inactive

What do the screens show for `COc1cc(C(=S)N2CCN(c3cccc(Cl)c3)CC2)ccc1O`?
KCNK3 block: inactive; KCNK9 block: inactive; KCNQ1 pot: inactive; hERG rescue: 5.8; Kir21 inh: inactive; KCNQ1 block: inactive

Results for COc1cccc(CC(=O)OC(C)C(=O)Nc2ncc(Cl)cc2Cl)c1 (centres undefined) ?
KCNK3 block: inactive; KCNK9 block: inactive; KCNQ1 pot: inactive; hERG rescue: inactive; Kir21 inh: -4.5; KCNQ1 block: inactive

What do the screens show for `CCCOc1ccc(NC(=O)CCC(=O)NC(C)c2ccccc2)cc1` (centres undefined)?
KCNK3 block: inactive; KCNK9 block: inactive; KCNQ1 pot: inactive; hERG rescue: inactive; Kir21 inh: inactive; KCNQ1 block: inactive

What do the screens show for `CC1(C)OC(=O)N(c2ccccc2)C12C=Cc1cc(Br)ccc1O2` (centres undefined)?
KCNK3 block: inactive; KCNK9 block: -7.22; KCNQ1 pot: inactive; hERG rescue: inactive; Kir21 inh: inactive; KCNQ1 block: inactive

How did CCOC(=O)c1c(NC(=O)C(C)N2CCN(C(=O)c3ccco3)CC2)sc2c1CCCC2 (centres undefined) do in these assays?
KCNK3 block: inactive; KCNK9 block: inactive; KCNQ1 pot: 15; hERG rescue: inactive; Kir21 inh: inactive; KCNQ1 block: inactive

How did CCOC(=O)/C(C#N)=C/C=C1\C=Cc2ccccc2N1CC do in these assays?
KCNK3 block: inactive; KCNK9 block: inactive; KCNQ1 pot: inactive; hERG rescue: inactive; Kir21 inh: inactive; KCNQ1 block: inactive

Results for O=C(Cc1ccccc1[N+](=O)[O-])NCCCc1ccccc1 ?
KCNK3 block: inactive; KCNK9 block: inactive; KCNQ1 pot: inactive; hERG rescue: inactive; Kir21 inh: inactive; KCNQ1 block: inactive

How did O=C(c1ccccc1SCc1ccccc1)N1CCCCCC1 do in these assays?
KCNK3 block: inactive; KCNK9 block: inactive; KCNQ1 pot: inactive; hERG rescue: inactive; Kir21 inh: -4.5; KCNQ1 block: inactive
